Source: ChEMBL document CHEMBL1671778, “Synthesis and serotonin transporter activity of 1,3-bis(aryl)-2-nitro-1-propenes as a new class of anticancer agents” (Bioorg Med Chem, 2011)
The source made the active and inactive calls. The calls are words filed in the database; no cut-off is given here.

How the values were obtained:
DG-75 [1] = experiment: Antiproliferative activity against human DG75 cells after 24 hrs Alamar blue assay; type: functional, cell-based; conditions: DG-75, 24 h
How it was run: (§1)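 Alamar Blue viability: 1-5x10^4 cells/well treated 24 h, then Alamar Blue (pre-warmed) 4-6 h at 37 °C in the dark. Fluorescence read at 590 nm (excitation 544 nm), background of medium plus dye subtracted, untreated cells = 100% viability. Miconazole 10 µM as cell-death control. Range 1 µM-1 mM, triplicate on two independent days. pEC50 from non-linear sigmoidal regression.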

[2] = Antiproliferative activity against human chemosensitive MUTU-I cells after 24 hrs Alamar blue assay; type: functional, cell-based; how it was run: as §1
SH-SY5Y [3] = experiment: Antiproliferative activity against human SH-SY5Y cells after 24 hrs Alamar blue assay; type: functional, cell-based; how it was run: as §1
DG-75 [4] = experiment: Cytotoxicity against human chemoresistant DG75 cells expressing SERT assessed as decrease in cell viability 10 or 50 uM after 72 hrs Alamar blue assay; type: functional, cell-based; conditions: DG-75, 72 h
How it was run: (§2)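 1-5x10^4 cells/200 µl given 10 or 50 µM for 24 h (MUTU-I, MDA-MB231, PBMC) or […]. Alamar Blue at 37 °C in the dark 4-6 h, then fluorescence read with 544/590 nm. Media-only background subtracted; untreated cells set as 100% viability. Mean of six points (triplicate, two independent days). PBMCs from a healthy donor, isolated by ficoll density separation.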

[5] = biological target: T1, Sodium-dependent serotonin transporter (Homo sapiens, UniProt P31645); conditions: HEK293, at 100 µM
Target sequence in this assay (P31645 whole entry, looked up): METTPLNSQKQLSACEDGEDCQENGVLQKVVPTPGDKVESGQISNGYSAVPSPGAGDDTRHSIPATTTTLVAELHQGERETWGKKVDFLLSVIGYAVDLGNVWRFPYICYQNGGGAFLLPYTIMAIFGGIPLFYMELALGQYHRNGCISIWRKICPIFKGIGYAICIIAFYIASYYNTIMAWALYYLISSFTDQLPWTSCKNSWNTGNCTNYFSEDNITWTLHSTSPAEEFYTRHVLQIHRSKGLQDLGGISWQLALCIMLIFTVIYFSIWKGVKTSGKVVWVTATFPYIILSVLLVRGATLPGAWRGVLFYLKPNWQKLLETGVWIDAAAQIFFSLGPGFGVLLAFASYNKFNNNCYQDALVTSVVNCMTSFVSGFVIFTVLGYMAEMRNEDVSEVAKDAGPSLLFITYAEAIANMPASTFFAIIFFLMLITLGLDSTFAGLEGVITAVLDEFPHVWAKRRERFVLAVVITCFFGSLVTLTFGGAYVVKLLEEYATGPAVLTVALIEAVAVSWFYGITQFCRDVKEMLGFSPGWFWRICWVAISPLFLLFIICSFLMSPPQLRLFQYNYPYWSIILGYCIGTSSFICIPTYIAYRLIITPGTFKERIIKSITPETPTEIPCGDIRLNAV

[6] = biological target: T1, Sodium-dependent serotonin transporter; conditions: HEK293, at 1 µM
Target sequence in this assay (P31645 whole entry, looked up): as above

HEK293 [7] = experiment: Cytotoxicity against human HEK293 cells assessed as decrease in cell viability after 48 hrs neutral red dye assay; type: functional, cell-based; conditions: HEK293, 48 h
How it was run: (§3)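 5x10^4 cells/well grown to sub-confluence (24-36 h), then exposed to compound 48 h. Neutral red dye 3+1 h, solubilised in 50% ethanol/1% acetic acid, absorbance 540 nm (690 nm background). Viability as percent of vehicle-treated cells; pEC50 by non-linear sigmoidal regression over 4 concentrations, triplicate on two independent days. Controls 30 mM sodium azide, 2% Triton-X. HEK293-hSERT cells kept in Geneticin, used up to 30 passages.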

SH-SY5Y [8] = experiment: Cytotoxicity against human SH-SY5Y cells expressing human SERT assessed as decrease in cell viability after 48 hrs neutral red dye assay; type: functional, cell-based
HEK293 [9] = experiment: Cytotoxicity against human HEK293 cells expressing human SERT assessed as decrease in cell viability after 48 hrs neutral red dye assay; type: functional, cell-based; conditions: HEK293, 48 h; how it was run: as §3
PBMC = experiment: Cytotoxicity against human PBMC cells assessed as decrease in cell viability 10 or 50 uM after 24 hrs Alamar blue assay; type: cell-based; how it was run: as §2
[10] = biological target: T1, Sodium-dependent serotonin transporter; experiment: Inhibition of [3H]-serotonin reuptake at human SERT expressed in HEK293 cells after 15 to 20 mins by fluorescence neurotransmitter transporter assay; type: cell-based
Target sequence in this assay (P31645 whole entry): as the sequence (P31645 whole entry, looked up) above

MUTU-I [11] = experiment: Induction of apoptosis in human chemosensitive MUTU-I cells assessed as chromatin condensation and membrane bledding at 10 uM after 8 hrs; type: functional, cell-based
How it was run: (§4)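 Cells at 3x10^5 cells/mL exposed for 4 h or 8 h. 150 µl aliquots were cytocentrifuged onto slides (500 ×g, 2 min), air-dried, methanol-fixed, and stained with eosin Y and methylene blue. Morphology was examined by light microscopy at 60x.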

MUTU-I [12] = experiment: Induction of apoptosis in human chemosensitive MUTU-I cells assessed as caspase 3/7 activation at 10 uM after 5 hrs; type: functional, cell-based
How it was run: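 Caspase 3/7 activity by homogeneous fluorogenic kit: 0.5x10^5 cells exposed to compound (10 µM) for 5 h, then 100 µl Z-DEVD-R110 substrate added. After 2 h, cleaved substrate measured at 521 nm (excitation 499 nm).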

Tubulin (Homo sapiens) = Tubulin (Homo sapiens) (UniProt P68371+Q9H4B7+P0DPH7+P68366+Q13509+Q71U36+P04350+Q3ZCM7+P07437+P68363+Q9BQE3+Q6PEY2+Q13885+Q9BVA1+Q9BUF5); experiment: Inhibition of tubulin polymerisation in human chemosensitive MUTU-I cells after 30 mins; type: cell-based
[13] = biological target: T2, Tyrosine-protein phosphatase non-receptor type 1 (Homo sapiens) (UniProt P18031); experiment: Inhibition of human recombinant PTP1B in chemosensitive MUTU-I cells after 30 mins; type: cell-based
T2 sequence (whole entry): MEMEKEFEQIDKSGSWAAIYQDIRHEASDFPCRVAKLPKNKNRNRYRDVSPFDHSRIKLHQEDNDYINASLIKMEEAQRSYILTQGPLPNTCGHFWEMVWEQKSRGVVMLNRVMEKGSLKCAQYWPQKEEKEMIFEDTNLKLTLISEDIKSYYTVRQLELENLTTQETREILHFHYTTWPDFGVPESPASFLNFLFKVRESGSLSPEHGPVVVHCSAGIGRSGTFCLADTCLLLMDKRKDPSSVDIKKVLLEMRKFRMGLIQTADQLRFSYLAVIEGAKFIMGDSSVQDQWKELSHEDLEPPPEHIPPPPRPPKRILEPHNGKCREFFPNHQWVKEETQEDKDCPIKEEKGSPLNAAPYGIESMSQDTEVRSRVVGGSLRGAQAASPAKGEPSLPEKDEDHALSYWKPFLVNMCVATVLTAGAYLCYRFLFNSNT
How it was run: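 Recombinant PTP1B expressed in E. coli, incubated with compound and a phosphopeptide substrate for 30 min at 30 °C. Released phosphate detected by malachite green at 620 nm and quantified against a phosphate standard curve. Suramin as positive control.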

MUTU-I [14] = experiment: Induction of apoptosis in human chemosensitive MUTU-I cells assessed as induction of PARP cleavage at 10 uM after 4 hrs; type: functional, cell-based
How it was run: (§5)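 PARP cleavage by Western blot: 5x10^6 cells pelleted (500 ×g, 5 min), washed, and lysed in Laemmli buffer with protease inhibitors. Lysates run on 8% SDS-PAGE, transferred to PVDF, and probed with anti-PARP detecting full-length 113 kDa and cleaved 85 kDa forms. HRP secondary antibody, chemiluminescence detection.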

MUTU-I [15] = experiment: Induction of apoptosis in human chemosensitive MUTU-I cells assessed as chromatin condensation and membrane bledding at 10 uM after 4 hrs; type: functional, cell-based; how it was run: as §4
[16] = Induction of apoptosis in human chemosensitive MUTU-I cells assessed as accumulation at pre-G1 phase at 10 uM by propidium iodide FACS analysis; type: functional
How it was run: (§6)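 750,000 MUTU-I cells per sample treated for the stated time, then harvested (300 ×g, 5 min), washed in ice-cold PBS and fixed overnight at 4 °C in 70% ethanol. Stained with RNase A and propidium iodide, 30 min at 37 °C in the dark. Flow cytometry counted 10,000 gated cells for cell-cycle phases. Taxol 10 µM as positive control.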

MUTU-I [17] = experiment: Induction of apoptosis in human chemosensitive MUTU-I cells assessed as accumulation at G2/M phase after 2 to 8 hrs by propidium iodide FACS analysis relative to taxol; type: functional, cell-based; how it was run: as §6
MUTU-I [18] = experiment: Induction of apoptosis in human chemosensitive MUTU-I cells assessed as induction of PARP cleavage at 10 uM after 8 hrs; type: functional, cell-based; how it was run: as §5
MUTU-I [19] = experiment: Induction of apoptosis in human chemosensitive MUTU-I cells assessed as caspase 3/7 activation at 10 uM after 4 hrs; type: functional, cell-based

SMILES	EC50 (DG-75 [1]) [µM]	EC50 [2] [µM]	EC50 (SH-SY5Y [3]) [µM]	EC50 (DG-75 [4]) [µM]	inhibition [5] [%]	inhibition [6] [%]	EC50 (HEK293 [7]) [µM]	EC50 (SH-SY5Y [8]) [µM]	EC50 (HEK293 [9]) [µM]	further results
CSc1ccc(C/C(=C/c2ccc(Cl)cc2)[N+](=O)[O-])cc1	7.94	3.16	20	–	–	–	–	–	–	–
COc1ccc(CC(N)Cc2ccc(OC)cc2)cc1	398	794	20	20	65	11	31.6	20	25.1	–
NC(Cc1ccc(Cl)cc1)Cc1ccc(Cl)cc1	25.1	0.158	5.01	–	–	–	–	–	–	Activity (PBMC): Toxic
CN(C)CCCC1(c2ccc(F)cc2)OCc2cc(C#N)ccc21 (configuration not stated) [CITALOPRAM]	–	–	–	12.6	–	–	15.8	25.1	–	–
OC(Cc1ccc2c(c1)OCO2)Cc1ccc2c(c1)OCO2	126	39.8	158	–	–	–	–	–	–	–
CCNC(Cc1ccc(SC)cc1)Cc1ccc(SC)cc1	–	–	–	12.6	92	31	1260	15.8	25.1	IC50 [10]: 2.2 µM
COc1ccc(/C=C(/Cc2ccc(OC)cc2)[N+](=O)[O-])cc1	12.6	2.51	12.6	–	10	25	–	–	–	Activity (MUTU-I [11]): Active; Activity (MUTU-I [12]): Active; inhibition (Tubulin (Homo sapiens)): inactive; inhibition [13]: inactive; Activity (MUTU-I [14]): Active; Activity (MUTU-I [15]): Active; Activity [16]: 32%; Activity (MUTU-I [17]): Active; Activity (MUTU-I [18]): Active; Activity (MUTU-I [19]): Active
CSc1ccc(CC(N)Cc2ccc(SC)cc2)cc1	25.1	12.6	12.6	25.1	98	50	20	20	31.6	Activity (PBMC): Toxic; IC50 [10]: 2.5 µM
CSc1ccc(CC(Cc2ccc(SC)cc2)NC(C)=O)cc1	398	158	15800	3980	28	0	–	3980	39.8	–
O=CNC(Cc1ccc2c(c1)OCO2)Cc1ccc2c(c1)OCO2	158	63.1	224	15.8	55	18	> 10000	> 10000	1580	–
COc1ccc(CC(Cc2ccc(OC)cc2)NC=O)cc1	200	200	316	1580	18	8	31.6	> 10000	3980	–
CC(=O)NC(Cc1ccc2c(c1)OCO2)Cc1ccc2c(c1)OCO2	–	–	–	1260	–	–	3980	> 10000	> 10000	–
O=[N+]([O-])/C(=C\c1ccc2c(c1)OCO2)Cc1ccc2c(c1)OCO2	50.1	3.16	31.6	1	36	15	7.94	15.8	12.6	Activity (MUTU-I [11]): Active; Activity (MUTU-I [12]): Active; inhibition (Tubulin (Homo sapiens)): inactive; inhibition [13]: inactive; Activity (MUTU-I [14]): Active; Activity (MUTU-I [15]): Active; Activity [16]: 30%; Activity (MUTU-I [17]): Active; Activity (MUTU-I [18]): Active; Activity (MUTU-I [19]): Active
O=[N+]([O-])/C(=C\c1ccc(Cl)cc1)Cc1ccc(Cl)cc1	12.6	1	2.51	–	23	0	–	–	–	Activity (MUTU-I [11]): Active; Activity (MUTU-I [12]): Active; inhibition (Tubulin (Homo sapiens)): inactive; inhibition [13]: inactive; Activity (MUTU-I [14]): Active; Activity (MUTU-I [15]): Active; Activity [16]: 41%; Activity (MUTU-I [17]): Active; Activity (MUTU-I [18]): Active; Activity (MUTU-I [19]): Active
CSc1ccc(CC(C)N)cc1 (configuration not stated) [4-METHYLTHIOAMPHETAMINE]	–	–	–	316	–	–	20	631	25.1	IC50 [10]: 0.2 µM
CSc1ccc(/C=C(/Cc2ccc(SC)cc2)[N+](=O)[O-])cc1	39.8	3.16	20	–	18	25	–	–	–	Activity (MUTU-I [11]): Active; Activity (MUTU-I [12]): Active; inhibition (Tubulin (Homo sapiens)): inactive; inhibition [13]: inactive; Activity (MUTU-I [14]): Active; Activity (MUTU-I [15]): Active; Activity [16]: 50%; Activity (MUTU-I [17]): Active; Activity (MUTU-I [18]): Active; Activity (MUTU-I [19]): Active
CC(N)Cc1ccc2c(c1)OCO2 (configuration not stated) [TENAMFETAMINE]	–	–	–	2000	–	–	316	> 10000	631	IC50 [10]: 0.9 µM
ON=C(Cc1ccc2c(c1)OCO2)Cc1ccc2c(c1)OCO2	50.1	25.1	63.1	–	–	–	–	–	–	–
O=[N+]([O-])/C(=C\c1ccc(Cl)cc1)Cc1ccc(Cl)cc1Cl	3.16	3.16	25.1	–	–	–	–	–	–	–
O=C(Cc1ccc2c(c1)OCO2)Cc1ccc2c(c1)OCO2	158	100	251	3160	–	–	1260	> 10000	5010	–
CNC(C)Cc1ccc2c(c1)OCO2 (configuration not stated) [MIDOMAFETAMINE]	–	–	–	31.6	–	–	251	> 10000	501	IC50 [10]: 1.1 µM
NC(Cc1ccc2c(c1)OCO2)Cc1ccc2c(c1)OCO2	251	50.1	31.6	15.8	77	44	25.1	31.6	31.6	IC50 [10]: 1.6 µM
